Test results reported in ChEMBL document CHEMBL1909519, “L-Proline anchored multicomponent synthesis of novel pyrido[2,3-a]carbazoles; investigation of in vitro antimicrobial, antioxidant, cytotoxicity and structure activity relationship studies” (Eur J Med Chem, 2011).
In brackets after ≈: the same amount, converted by molar mass.

Key:
Klebsiella pneumoniae [1] = experiment: Antibacterial activity against Klebsiella pneumoniae at 25 ug/ml after 24 hrs by agar disk diffusion assay; format: functional; conditions: read-out: DIZ
Method in brief: (§1)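 Gram-negative clinical isolates (PSG Hospital, Coimbatore) tested by agar well diffusion on nutrient agar. Compounds dissolved in DMSO at 0 (control), 25, 50, 75, 100; DMSO was the negative control and ciprofloxacin ([…]) the positive control. Incubation 37 ± 2 °C for 24 h, then inhibition zone diameter measured in mm.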

Aspergillus niger [2] = experiment: Antifungal activity against Aspergillus niger at 25 ug/ml after 48 hrs by agar disk diffusion assay; format: functional; conditions: read-out: DIZ
Method in brief: (§2)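 Fungal isolates (PSG Hospital, Coimbatore) grown on Sabouraud dextrose agar; agar well diffusion with compounds in DMSO at 0 (control), 25, 50, 75, 100. DMSO negative control, fluconazole ([…]) positive control. Plates held 28 ± 2 °C for 48 h; zone of inhibition diameter recorded in mm.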

B16-F10 [3] = experiment: Cytotoxicity against mouse B16F10 cells after 48 hrs by SRB assay; format: functional, cell-based; conditions: B16-F10, 48 h
Method in brief: (§3)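 Cells in RPMI-1640 with 10% heat-inactivated FBS, 1 mM NaHCO3, 2 mM L-glutamine, 37 °C, 5% CO2; seeded (B16F10 5 × 10⁴ cells/mL, others 1 × 10⁵ cells/mL), 24 h, then compounds in DMSO at 1.56–50 for 48 h, triplicate wells. TCA fixation, SRB staining 30 min, tris extraction, OD 520 nm; IC50 by linear regression, mean ± SD of three independent experiments; cisplatin positive control.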

[4] = test system: Radical scavenging activity; experiment: Antioxidant activity assessed as DPPH radical scavenging activity after 30 mins by micro plate reader; format: functional
Method in brief: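 DPPH assay: various compound concentrations brought to volume with ethanol, mixed with 0.1 mM ethanolic DPPH alongside vitamin C standard; shaken 30 min at 24 °C, absorbance read at 517 nm; concentration giving 50% decrease determined.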

Candida albicans [5] = experiment: Antifungal activity against Candida albicans at 25 ug/ml after 48 hrs by agar disk diffusion assay; format: functional; conditions: read-out: DIZ; method in brief: as §2
Escherichia coli [6] = experiment: Antibacterial activity against Escherichia coli at 25 ug/ml after 24 hrs by agar disk diffusion assay; format: functional; conditions: read-out: DIZ; method in brief: as §1
[7] = Cytotoxicity against human SK-MEL-12 cells after 48 hrs by SRB assay; format: functional, cell-based; method in brief: as §3
HCT-15 [8] = experiment: Cytotoxicity against human HCT15 cells after 48 hrs by SRB assay; format: functional, cell-based; conditions: HCT-15, 48 h; method in brief: as §3
Candida albicans [9] = experiment: Antifungal activity against Candida albicans after 48 hrs by agar disk diffusion assay; format: functional; method in brief: as §2
Aspergillus niger [10] = experiment: Antifungal activity against Aspergillus niger after 48 hrs by agar disk diffusion assay; format: functional; method in brief: as §2
Escherichia coli [11] = experiment: Antibacterial activity against Escherichia coli after 24 hrs by agar disk diffusion assay; format: functional; method in brief: as §1
A549 [12] = experiment: Cytotoxicity against human A549 cells after 48 hrs by SRB assay; format: functional, cell-based; conditions: A549, 48 h; method in brief: as §3
Klebsiella pneumoniae [13] = experiment: Antibacterial activity against Klebsiella pneumoniae after 24 hrs by agar disk diffusion assay; format: functional; method in brief: as §1
Staphylococcus aureus [14] = experiment: Antibacterial activity against Staphylococcus aureus at 25 ug/ml after 24 hrs by agar disk diffusion assay; format: functional; conditions: read-out: DIZ
Method in brief: (§4)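 Agar well diffusion on nutrient agar against Gram-positive clinical isolates (PSG Hospital, Coimbatore). Compounds in DMSO tested at 0 (control), 25, 50, 75, 100; DMSO as solvent and negative control; ciprofloxacin ([…]) as positive control. Plates incubated 37 ± 2 °C, 24 h; zone of inhibition diameter read in mm.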

SK-OV-3 [15] = experiment: Cytotoxicity against human SKOV3 cells up to 50 ug/ml after 48 hrs by SRB assay; format: functional, cell-based; method in brief: as §3
Enterococcus faecalis [16] = experiment: Antibacterial activity against Enterococcus faecalis at 25 ug/ml after 24 hrs by agar disk diffusion assay; format: functional; conditions: read-out: DIZ; method in brief: as §4
Staphylococcus aureus [17] = experiment: Antibacterial activity against Staphylococcus aureus after 24 hrs by agar disk diffusion assay; format: functional; method in brief: as §4
Enterococcus faecalis [18] = experiment: Antibacterial activity against Enterococcus faecalis after 24 hrs by agar disk diffusion assay; format: functional; method in brief: as §4
Escherichia coli [19] = experiment: Antibacterial activity against Escherichia coli at 50 ug/ml after 24 hrs by agar disk diffusion assay; format: functional; conditions: read-out: DIZ; method in brief: as §1
Klebsiella pneumoniae [20] = experiment: Antibacterial activity against Klebsiella pneumoniae at 50 ug/ml after 24 hrs by agar disk diffusion assay; format: functional; conditions: read-out: DIZ; method in brief: as §1
Candida albicans [21] = experiment: Antifungal activity against Candida albicans at 50 ug/ml after 48 hrs by agar disk diffusion assay; format: functional; conditions: read-out: DIZ; method in brief: as §2
Staphylococcus aureus [22] = experiment: Antibacterial activity against Staphylococcus aureus at 50 ug/ml after 24 hrs by agar disk diffusion assay; format: functional; conditions: read-out: DIZ; method in brief: as §4
Aspergillus niger [23] = experiment: Antifungal activity against Aspergillus niger at 50 ug/ml after 48 hrs by agar disk diffusion assay; format: functional; conditions: read-out: DIZ; method in brief: as §2
SK-OV-3 [24] = experiment: Cytotoxicity against human SKOV3 cells after 48 hrs by SRB assay; format: functional, cell-based; conditions: SK-OV-3, 48 h; method in brief: as §3
Enterococcus faecalis [25] = experiment: Antibacterial activity against Enterococcus faecalis at 50 ug/ml after 24 hrs by agar disk diffusion assay; format: functional; conditions: read-out: DIZ; method in brief: as §4
A549 [26] = experiment: Ratio of cisplatin IC50 to compound IC50 for human A549 cells; format: functional
Homo sapiens = species on record: Homo sapiens; experiment: Ratio of cisplatin IC50 to compound IC50 for human SK-MEL-12; format: functional
HCT-15 [27] = experiment: Ratio of cisplatin IC50 to compound IC50 for human HCT15 cells; format: functional
B16-F10 [28] = experiment: Ratio of cisplatin IC50 to compound IC50 for mouse B16F10; format: functional
HCT-15 [29] = experiment: Cytotoxicity against human HCT15 cells up to 50 ug/ml after 48 hrs by SRB assay; format: functional, cell-based; method in brief: as §3
[30] = Cytotoxicity against human SK-MEL-12 cells up to 50 ug/ml after 48 hrs by SRB assay; format: functional, cell-based; method in brief: as §3
B16-F10 [31] = experiment: Cytotoxicity against mouse B16F10 cells up to 50 ug/ml after 48 hrs by SRB assay; format: functional, cell-based; method in brief: as §3
A549 [32] = experiment: Cytotoxicity against human A549 cells up to 50 ug/ml after 48 hrs by SRB assay; format: functional, cell-based; method in brief: as §3

| IC50 [4] [µg/mL] | MIC (Candida albicans [9]) [µg/mL] | MIC (Aspergillus niger [10]) [µg/mL] | MIC (Escherichia coli [11]) [µg/mL] | MIC (Klebsiella pneumoniae [13]) [µg/mL] | MIC (Staphylococcus aureus [17]) [µg/mL] | MIC (Enterococcus faecalis [18]) [µg/mL] | SMILES | zone of inhibition at 25 µg/mL (Klebsiella pneumoniae [1]) [mm] | zone of inhibition at 25 µg/mL (Aspergillus niger [2]) [mm] | IC50 (B16-F10 [3]) [µg/mL] | zone of inhibition at 25 µg/mL (Candida albicans [5]) [mm] | zone of inhibition at 25 µg/mL (Escherichia coli [6]) [mm] | IC50 [7] [µg/mL] | IC50 (HCT-15 [8]) [µg/mL] | IC50 (A549 [12]) [µg/mL] | zone of inhibition at 25 µg/mL (Staphylococcus aureus [14]) [mm] | IC50 (SK-OV-3 [15]) | zone of inhibition at 25 µg/mL (Enterococcus faecalis [16]) [mm] | IC50 (SK-OV-3 [24]) [µg/mL] | Ratio IC50 (A549 [26]) | also measured |
| --- | --- | --- | --- | --- | --- | --- | --- | --- | --- | --- | --- | --- | --- | --- | --- | --- | --- | --- | --- | --- | --- |
| 511.24 (≈ 1450 µM) | > 100 | > 100 | 50 (≈ 142 µM) | 50 (≈ 142 µM) | 50 (≈ 142 µM) | 50 (≈ 142 µM) | Cc1ccc2[nH]c3c(c2c1)CCc1c-3nc(N)c(C#N)c1-c1cccnc1 |  |  | 13.7 (≈ 39 µM) |  |  | 16.6 (≈ 47.3 µM) | 47.6 (≈ 136 µM) | 16.1 (≈ 45.9 µM) |  |  |  | 10.6 (≈ 30.1 µM) |  | zone of inhibition at 50 µg/mL (Escherichia coli [19]): 19 mm; zone of inhibition at 50 µg/mL (Klebsiella pneumoniae [20]): 18 mm; zone of inhibition at 50 µg/mL (Candida albicans [21]): 5 mm; zone of inhibition at 50 µg/mL (Staphylococcus aureus [22]): 20 mm; zone of inhibition at 50 µg/mL (Aspergillus niger [23]): 3 mm; zone of inhibition at 50 µg/mL (Enterococcus faecalis [25]): 20 mm |
| 163.07 (≈ 374 µM) | > 100 | > 100 | 25 (≈ 57.4 µM) | 25 (≈ 57.4 µM) | 25 (≈ 57.4 µM) | 25 (≈ 57.4 µM) | Cc1ccc2[nH]c3c(c2c1)CCc1c-3nc(N)c(C#N)c1-c1cc2ccccc2nc1Cl | 25 | 6 | 5.89 (≈ 13.5 µM) | 10 | 23 | 4.48 (≈ 10.3 µM) | 4.43 (≈ 10.2 µM) | 3.72 (≈ 8.53 µM) | 25 |  | 24 | 21.9 (≈ 50.3 µM) | 1.51 | Ratio IC50 (Homo sapiens): 2.32; Ratio IC50 (HCT-15 [27]): 1.79 |
| 330.25 (≈ 684 µM) | > 100 | > 100 | 25 (≈ 51.8 µM) | 25 (≈ 51.8 µM) | 25 (≈ 51.8 µM) | 25 (≈ 51.8 µM) | CCOC(=O)c1c(N)nc2c(c1-c1cc3ccccc3nc1Cl)CCc1c-2[nH]c2ccc(C)cc12 | 26 | 7 | 20.5 (≈ 42.4 µM) | 11 | 23 | 27.7 (≈ 57.3 µM) |  | 17.6 (≈ 36.5 µM) | 25 |  | 24 | 18.6 (≈ 38.5 µM) |  | IC50 (HCT-15 [29]): Not Active |

Continued, molecule first:

| SMILES | IC50 [4] [µg/mL] | MIC (Candida albicans [9]) [µg/mL] | MIC (Aspergillus niger [10]) [µg/mL] | MIC (Escherichia coli [11]) [µg/mL] | MIC (Klebsiella pneumoniae [13]) [µg/mL] | MIC (Staphylococcus aureus [17]) [µg/mL] | MIC (Enterococcus faecalis [18]) [µg/mL] | zone of inhibition at 25 µg/mL (Klebsiella pneumoniae [1]) [mm] | zone of inhibition at 25 µg/mL (Aspergillus niger [2]) [mm] | IC50 (B16-F10 [3]) [µg/mL] | zone of inhibition at 25 µg/mL (Candida albicans [5]) [mm] | zone of inhibition at 25 µg/mL (Escherichia coli [6]) [mm] | IC50 [7] [µg/mL] | IC50 (HCT-15 [8]) [µg/mL] | IC50 (A549 [12]) [µg/mL] | zone of inhibition at 25 µg/mL (Staphylococcus aureus [14]) [mm] | IC50 (SK-OV-3 [15]) | zone of inhibition at 25 µg/mL (Enterococcus faecalis [16]) [mm] | IC50 (SK-OV-3 [24]) [µg/mL] | Ratio IC50 (A549 [26]) | also measured |
| --- | --- | --- | --- | --- | --- | --- | --- | --- | --- | --- | --- | --- | --- | --- | --- | --- | --- | --- | --- | --- | --- |
| CCOC(=O)c1c(N)nc2c(c1-c1cccs1)CCc1c-2[nH]c2ccc(C)cc12 | 244.85 (≈ 607 µM) | 75 (≈ 186 µM) | 75 (≈ 186 µM) | 25 (≈ 62 µM) | 25 (≈ 62 µM) | 25 (≈ 62 µM) | 25 (≈ 62 µM) | 29 | 17 | 19.4 (≈ 48 µM) | 18 | 26 | 48.2 (≈ 119 µM) | 22.5 (≈ 55.8 µM) | 23.4 (≈ 58 µM) | 27 | Not Active | 28 |  |  |  |
| Cc1ccc2[nH]c3c(c2c1)CCc1c-3nc(N)c(C#N)c1-c1cccs1 | 227.37 (≈ 638 µM) | 75 (≈ 210 µM) | 75 (≈ 210 µM) | 25 (≈ 70.1 µM) | 25 (≈ 70.1 µM) | 25 (≈ 70.1 µM) | 25 (≈ 70.1 µM) | 28 | 15 | 2.85 (≈ 8 µM) | 17 | 27 | 4.61 (≈ 12.9 µM) | 3.45 (≈ 9.68 µM) | 4.04 (≈ 11.3 µM) | 26 |  | 29 | 10 (≈ 28.1 µM) | 1.39 | Ratio IC50 (Homo sapiens): 2.25; Ratio IC50 (HCT-15 [27]): 2.31; Ratio IC50 (B16-F10 [28]): 1.94 |
| CCOC(=O)c1c(N)nc2c(c1-c1ccc(Br)cc1)CCc1c-2[nH]c2ccc(C)cc12 | 214.77 (≈ 451 µM) | > 100 | > 100 | 25 (≈ 52.5 µM) | 25 (≈ 52.5 µM) | 25 (≈ 52.5 µM) | 25 (≈ 52.5 µM) | 25 | 5 |  | 7 | 21 |  |  |  | 23 | Not Active | 22 |  |  | IC50 (HCT-15 [29]): Not Active; IC50 [30]: Not Active; IC50 (B16-F10 [31]): Not Active; IC50 (A549 [32]): Not Active |
